PHOSPHO1 inh: PHOSPHO1 (human) inhibition. recombinant PHOSPHO1, absorbance phosphatase assay. 290,000 compounds, 1.1% hits. inhibition, % at 13.3 µM; in the data active = inhibition above about 60%
Target sequence (Q8TCT1 whole entry, looked up): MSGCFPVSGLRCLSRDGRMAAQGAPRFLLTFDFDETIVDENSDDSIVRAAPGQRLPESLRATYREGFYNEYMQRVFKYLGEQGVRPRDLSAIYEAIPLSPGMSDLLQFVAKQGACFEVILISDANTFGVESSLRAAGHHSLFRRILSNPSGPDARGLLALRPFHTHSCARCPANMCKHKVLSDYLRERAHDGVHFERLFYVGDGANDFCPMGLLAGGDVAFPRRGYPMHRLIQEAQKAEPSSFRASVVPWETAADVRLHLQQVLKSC
HCV core dimer: blocks dimerization of HCV core protein. TR-FRET GST/Flag-core106 dimerization, 1536-well. inhibition, % at 5 µM. 300,000 compounds, 0.33% hits;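 active = inhibition above the mean of all tested compounds plus 3 SD, set per screening campaign, cut at about 45% in these data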
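System: GST-tagged and Flag-tagged HCV core protein residues 1-106 / Input: core106 proteins, GST 13.5 nM and Flag 17 nM / Buffer or medium: KF-containing HEPES buffer, pH 7.45, DTT, CHAPS, BSA / Probe or stimulus: Eu-anti-GST and XL665-anti-Flag labelled anti-tag antibodies / Schedule: 4 h, 22.5 °C incubation / Technique: TR-FRET 671 and 617 nm emission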
HCV NS3 hel inh: blocks Hepatitis C virus NS3 helicase unwinding; AID 1800; 290,000 compounds, 0.56% hits; inhibition, % at 10.9 µM; NS3 helicase DNA unwinding, Cy5 molecular beacon fluorescence;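 active = inhibition above the mean of all tested compounds plus 3 SD, set per campaign, cut at about 35% in these data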;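 note: 0% = DMSO wells and 100% = thioflavine S control wells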
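System: HCV NS3 helicase fragment; control set: DMSO and thioflavine S; technique: Cy5 fluorescence at 0 and 60 min, beacon hairpin quenching; reagent: beacon DNA duplex substrate plus ATP; replicates: singlicate; schedule: 1 h reaction at 25 °C, ATP-initiated; medium: MOPS buffer pH 6.5 with MgCl2, DTT, Tween20, BSA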
IMP-1 inh: blocks Pseudomonas aeruginosa IMP-1 metallo-beta-lactamase | purified IMP-1, nitrocefin hydrolysis, epi-absorbance fluorescence | inhibition, % at 5.6 µM | 290,000 compounds, 0.45% hits | AID 1556;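 active = inhibition above the mean plus 3 SD of all compounds in the same screening run, cut at about 4.5% in these data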;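 note: 0% = IMP-1 with DMSO and 100% = DMSO wells lacking enzyme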
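System – purified recombinant IMP-1 beta-lactamase · Input – IMP-1 dispensed at 0.2 nM · Timing – 15 min preincubation plus 25 min reaction at 25 °C · Signal – Epi-absorbance fluorescence, 480 nm excitation, 530 nm emission · Measure – percent IMP-1 inhibition derived from blank-referenced optical density · Controls – Enzyme-plus-DMSO low control, enzyme-free DMSO high control · Replication – singlicate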
UBC9 SUMO inh: blocks human SUMOylation mediated by UBC9. HTRF SUMOylation assay, SAE1/SAE2 + UBC9, in vitro. inhibition, % at 35 µM. 290,000 compounds, 0.36% hits. AID 2006; in the data active = inhibition above about 50%, passing the limit was not always enough
Target sequence (P63279 whole entry, looked up): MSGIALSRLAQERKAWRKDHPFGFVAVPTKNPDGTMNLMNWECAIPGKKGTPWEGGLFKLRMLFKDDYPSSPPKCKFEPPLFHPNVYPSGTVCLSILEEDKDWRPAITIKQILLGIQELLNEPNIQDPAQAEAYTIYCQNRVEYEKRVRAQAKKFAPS
VIM-2 inh: blocks Pseudomonas aeruginosa VIM-2 metallo-beta-lactamase; purified VIM-2, nitrocefin hydrolysis, epi-absorbance fluorescence; inhibition, % at 5.6 µM; 290,000 compounds, 0.89% hits; AID 1527;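 active = inhibition above the mean of all tested compounds plus 3 SD, cutoff set per screening run, cut at about 7.5% in these data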;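 note: red hydrolysis product quenches plate fluorescence so inhibitors raise well fluorescence; 0% = enzyme with DMSO and 100% = DMSO without enzyme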
NS3 helicase cf: confirmation of Hepatitis C virus NS3 helicase inhibitors; shares compounds with HCV NS3 hel inh; NS3 helicase DNA unwinding, Cy5 molecular beacon fluorescence; inhibition, % at 10.9 µM; 1,600 compounds, 31% hits; AID 1943;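 active = inhibition above the mean of all tested compounds plus 3 SD, cutoff set per campaign, cut at about 36% in these data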
DNA FID counter: counter-screen for HCV NS3 helicase inhibitors: DNA intercalator displacement | shares compounds with HCV NS3 hel inh | DNA fluorescent intercalator displacement, fluorescence | inhibition, % at 7.9 µM | 1,600 compounds, 4% hits; in the data active = inhibition above about 37%;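 note: 0% = vehicle and 100% = reference compound; higher means more displacement of ethidium bromide from the DNA hairpin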
DNA FID DR: DNA intercalator displacement in dose response; shares compounds with HCV NS3 hel inh; fluorescent intercalator displacement from DNA, fluorescence; IC50, µM; 120 tested, under 10 active; call rule not given here
* = called active by the depositor; · = not tested or not shown. Shown are actives, neighbours in structure and some others; about 3.1% of the full set was active somewhere.

SMILES	PHOSPHO1 inh	HCV core dimer	HCV NS3 hel inh	IMP-1 inh	UBC9 SUMO inh	VIM-2 inh	NS3 helicase cf	DNA FID counter	others
CSc1ccc(Cl)c(C(=O)NNC(=O)c2csc(N3CCOCC3)n2)c1	·	0	·	·	·	·	·	·
O=C(NC(=S)Nc1nc2ccc(F)cc2s1)c1ccco1	-11	2	7	0	-3	-2	·	·
CSc1ccc(C2C(C(=O)c3ccco3)=C(O)C(=O)N2c2nnc(SC)s2)cc1 (stereo unspecified)	-62	28	39*	0	16	0	89*	4	DNA FID DR=>79
CC(C)Oc1ccc(CC(=O)NNC(=S)Nc2ccccc2)cc1	16	0	-2	-2	-12	0	·	·
COc1cc(/C=C2\C(=O)ON=C2c2ccccc2)cc(Br)c1O	33	6	38*	-4	-5	-4	32	1
Cn1nnnc1SCC(=O)NCc1ccco1	21	-2	1	-1	7	-1	·	·
O=C(O)c1cncc(C#CCC2CCCCC2)c1	3	-5	32	1	20	2	·	·
CCN(CC)c1ccc(C=NCCc2ccc(S(N)(=O)=O)cc2)cc1	16	-1	4	-1	16	2	·	·
C=CCc1cccc(Cl)c1OCCCNC1CCCC1	·	-4	-22	2	2	0	·	·
O=C1OCCC1Sc1nc2ccccc2c(=O)n1Cc1ccccc1 (stereo unspecified)	-1	3	6	-3	9	-2	·	·
Cc1cc(C(=O)CSc2nnc(-c3ccco3)o2)c(C)n1CC1COc2ccccc2O1 (stereo unspecified)	91*	·	42*	2	21	1	1	-41
COc1ccc(CCn2c(O)cc3nn(-c4nc5ccccc5s4)c(=O)c-3c2C)cc1	36	60*	46*	-4	63*	-3	78*	-17
COC(=O)c1ccc(N2NC(=O)/C(=C/c3ccc(OC)c(OC)c3)C2=O)cc1	34	7	40*	-1	-3	-3	-16	-7
CCOC(=O)c1c(NC(=O)C2C3CCC(O3)C2C(=O)O)sc(C)c1-c1ccc(F)cc1 (stereo unspecified)	50	8	55*	1	17	3	61*	-12
Cc1ccc(N(C(=O)c2csnn2)C(C(=O)NC2CCCC2)c2ccncc2)c(C)c1 (stereo unspecified)	46	-3	39*	1	1	1	-7	-8
CCCCC(=O)Nc1nn(CC(C)C)c2nc3ccccc3cc12	-11	-22	-6	-3	20	-1	·	·
COc1ccc(C2C(C(C)=O)=C(C)N=c3s/c(=C\c4ccco4)c(=O)n32)c(OC)c1 (stereo unspecified)	94*	9	54*	0	19	0	-29	-10
Cc1ccc(-c2csc(N/N=C/c3ccco3)n2)cc1	28	2	46*	-5	2	0	-11	13
CC1Cc2ccccc2N1S(=O)(=O)c1cccc(C(=O)NCCCn2ccnc2)c1 (stereo unspecified)	25	-2	-23	-2	13	-2	·	·
CCOc1ccc(/C(O)=C2/C(=O)C(=O)N(c3nc(C)c(C)s3)C2c2ccco2)cc1 (stereo unspecified)	39	15	51*	5.5*	29	2	55*	19	DNA FID DR=>79
CCCCOc1ccc(C2C(C(=O)c3ccc(C)o3)=C(O)C(=O)N2Cc2ccco2)cc1 (stereo unspecified)	51	36	69*	-3	-1	-3	135*	-49	DNA FID DR=>79
COc1ccc(CCNC(=O)c2cc3c(=O)n4ccccc4nc3n(CCN3CCOCC3)c2=N)cc1	32	5	0	-2	10	3	·	·
CCn1c(CNC(=O)c2cccc(C)c2)nnc1SCC(=O)NC1CCCCC1C (stereo unspecified)	42	0	65*	-2	12	-3	-5	-27
Brc1ccc(-c2cn3c(n2)SCC3)cc1	33	-2	5	-2	-1	1	·	·
Cc1cc(C)cc(-n2ncc3c2CCCC3NC(=O)CN2CCCCC2=O)c1 (stereo unspecified)	30	-1	-6	-3	9	-2	·	·
SMILES	PHOSPHO1 inh	HCV core dimer	HCV NS3 hel inh	IMP-1 inh	UBC9 SUMO inh	VIM-2 inh	NS3 helicase cf	DNA FID counter	others
COC(=O)C1=C(O)/C(=C\c2ccc(CNS(=O)(=O)c3ccc(Cl)cc3)o2)N=C1C	-2	-5	40*	0	26	1	14	-10
CC(NC(=O)/C=C/c1ccco1)c1nc2ccccc2n1Cc1cccc(Cl)c1 (stereo unspecified)	-7	12	36*	-6	8	-5	-10	-12
COc1cc(/C=C2/C(=O)NN(c3ccc(C)c(Cl)c3)C2=O)cc([N+](=O)[O-])c1O	28	·	37*	-6	-10	-7	68*	-2
O=C(O)/C=C/C(=O)N(CC1CCCO1)C1CC(=O)N(c2c(Cl)cccc2Cl)C1=O (stereo unspecified)	4	6	1	-1	8	-2	·	·
O=C(CC1Nc2cccc3cccc(c23)NC1=O)Nc1ccccc1 (stereo unspecified)	-12	-26	67*	-2	81	1	-10	11
Cc1cc(C(C)C)n2c(nc3ccccc32)c1C#N	-22	4	3	0	14	1	·	·
COC(=O)C1=C(O)/C(=C\c2ccc(CNS(=O)(=O)c3ccccc3)o2)N=C1C	-10	-10	33	-3	24	-1	·	·
COC(=O)COc1c(/C=C\c2nc(O)c([N+](=O)[O-])c(=O)[nH]2)cccc1OC	-6	16	5	-3	18	0	·	·
CCOC(=O)c1sc2nc3n(c(=O)c2c1C)CCC3	-11	-4	-8	-2	1	-1	·	·
Cc1ccc(-n2nc(C)c3c2OC(N)=C(C#N)C3c2ccoc2)cc1 (stereo unspecified)	31	0	45*	-2	85	0	-18	18
COc1ccc(Cn2c(/C=C/c3ccccc3)nc3ccccc32)cc1	8	2	-12	-1	19	-2	·	·
S=c1nc(COc2ccccc2)[nH]c2ccccc12	-84	31	42*	1	5	7	-12	3
